Measurements: ChEMBL document CHEMBL4270571, “6-Biphenylmethyl-3-hydroxypyrimidine-2,4-diones potently and selectively inhibited HIV reverse transcriptase-associated RNase H” (Eur J Med Chem, 2018)

Experiments:
[1] = target: Human immunodeficiency virus type 1 reverse transcriptase (Human immunodeficiency virus 1, UniProt Q72547); experiment: Inhibition of recombinant HIV1 reverse transcriptase RNase H expressed in Escherichia coli JM109 using RNA/DNA duplex substrate HTS1 as substrate
[2] = target: Human immunodeficiency virus type 1 integrase (Human immunodeficiency virus 1, UniProt Q7ZJM1); experiment: Inhibition of HIV integrase strand transfer activity expressed in Escherichia coli BL21 (DE3) using 5' biotin ATGTGGAAAATCTCTAGCA primer annealed with ACTGCTAGAGATTTTCCACAT 3' Cy5 template preincubated for 10 mins followed by primer/template addition measured after 30 mins by fluorescence assay
How it was run: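 Purified HIV integrase in 10 mM HEPES pH 7.5, 10% glycerol, 10 mM MnCl₂, 1 mM DTT, with compounds in duplicate at 0.13–100 (final), 10 min at 25 °C. 500 nM biotin/Cy5 oligo duplex added, 30 min at 37 °C, EDTA quench. Products captured on streptavidin beads, washed, NaOH-denatured, formamide-eluted, read at 635/675.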

[3] = system: Human immunodeficiency virus 1; experiment: Antiviral activity against HIV1 infected in human P4R5 cells assessed as reduction in viral infection preincubated with cells for 24 hrs followed by viral infection measured after 48 hrs by fluorescence based MAGI assay; type: functional, organism-based
How it was run: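 P4R5 indicator cells were seeded at 4 × 10³ per well in DMEM/10% FBS with puromycin. They were pretreated for 24 h with 1% DMSO or a range of compound concentrations, then infected with HIV-1 at an MOI of 1.25 for another 48 h. Cells were lysed and β-galactosidase was read by fluorescence with MUG substrate. EC50 is given as mean ± SD of at least two independent experiments.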

[4] = target: Gag-Pol polyprotein (Human immunodeficiency virus type 1 group M subtype B (isolate HXB2)(HIV-1), UniProt P04585); experiment: Inhibition of recombinant HIV1 reverse transcriptase polymerase expressed in Escherichia coli JM109 assessed as decrease in extension of 18 nucleotide DNA primer annealed to 100 nucleotide DNA template measured after 30 mins; design: species or system Human immunodeficiency virus 1
How it was run: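 18-nt DNA primer annealed to 100-nt DNA template (40 nM) was extended by 20 nM RT with dNTPs in 50 mM Tris pH 7.8, 50 mM NaCl, 1% DMSO, with increasing compound concentrations. Reactions were started with 6 mM MgCl₂, run 30 min at 37 °C, and stopped with EDTA. dsDNA formed was quantified by fluorescent dye (ex/em 504/531 nm), and dose-response data were fitted to a logistic curve.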

[5] = Cytotoxicity against human P4R5 cells assessed as reduction in cell viability after 72 hrs by XTT assay; type: cell-based
How it was run: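 P4R5 cells seeded at 4 × 10³ per well in DMEM/10% FBS with puromycin ([…]). Cells treated with 1% DMSO or varying compound concentrations for 72 h, then viability read by XTT kit. CC50 = concentration giving 50% cell death, mean from at least two independent experiments.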

[6] = Selectivity ratio of CC50 for human P4R5 cells to EC50 for HIV1 infected in human P4R5 cells; type: toxicity, cell-based
How it was run: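 P4R5 indicator cells, 4 × 10³ per well in DMEM/10% FBS with puromycin. […] Cytotoxicity arm: uninfected cells, compound for 72 h, XTT read-out; CC50 is 50% cell death. Each value is mean ± SD of ≥2 independent experiments.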

Human immunodeficiency virus type 1 integrase, sequence (Q7ZJM1 whole entry): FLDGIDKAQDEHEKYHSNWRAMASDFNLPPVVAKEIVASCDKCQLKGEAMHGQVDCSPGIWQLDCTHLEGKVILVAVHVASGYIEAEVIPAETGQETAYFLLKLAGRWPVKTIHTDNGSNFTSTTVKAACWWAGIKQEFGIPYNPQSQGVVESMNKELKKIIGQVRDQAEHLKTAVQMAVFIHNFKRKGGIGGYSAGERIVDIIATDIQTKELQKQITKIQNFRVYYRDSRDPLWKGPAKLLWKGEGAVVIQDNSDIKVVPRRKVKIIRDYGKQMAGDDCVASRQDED

CCOCn1c(Cc2ccc(-c3ccc(C#N)cc3)cc2)c(C)c(=O)n(O)c1=O
IC50 [1]: 5200 nM

O=c1cc(Cc2ccc(-c3ccc(Cl)c(F)c3)cc2)[nH]c(=O)n1O
IC50 [2]: > 100 µM
EC50 [3]: 15 µM
IC50 [4]: > 10 µM
CC50 [5]: 59 µM
IC50 [1]: 9.4 nM

CCOCn1c(Cc2ccc(-c3ccccc3)cc2)cc(=O)n(O)c1=O
EC50 [3]: > 20 µM
CC50 [5]: > 100 µM
IC50 [1]: > 5000 nM

O=c1cc(Cc2ccc(-c3cccc(Cl)c3)cc2)[nH]c(=O)n1O
IC50 [2]: > 100 µM
EC50 [3]: > 20 µM
IC50 [4]: > 10 µM
CC50 [5]: > 100 µM
IC50 [1]: 16 nM

CC(C)c1c(Cc2ccccc2)n(CCCCc2ccc(F)cc2)c(=O)n(O)c1=O
IC50 [1]: 900 nM

O=c1cc(Cc2cccc(-c3ccccc3)c2)[nH]c(=O)n1O
IC50 [2]: > 100 µM
EC50 [3]: 9.6 µM
IC50 [4]: > 10 µM
CC50 [5]: 16 µM
IC50 [1]: 16 nM

CC(C)c1c(Cc2ccccc2)n(CCc2ccc(F)cc2)c(=O)n(O)c1=O
IC50 [1]: 6600 nM

CC(C)c1c(Cc2ccc(F)cc2)n(Cc2ccccc2)c(=O)n(O)c1=O
IC50 [1]: 10000 nM

O=c1cc(Cc2ccc(-c3cccc(C(F)(F)F)c3)cc2)[nH]c(=O)n1O
IC50 [2]: > 100 µM
EC50 [3]: > 20 µM
IC50 [4]: > 10 µM
CC50 [5]: > 100 µM
IC50 [1]: 25 nM

CC(C)c1c(Cc2ccccc2)n(COCc2ccc(F)cc2)c(=O)n(O)c1=O
IC50 [1]: 2100 nM

CCOCn1c(Cc2ccc(-c3ccc(Cl)c(F)c3)cc2)cc(=O)n(O)c1=O
IC50 [1]: 430 nM

CCOCn1c(Cc2ccc(F)cc2)c(C(C)C)c(=O)n(O)c1=O
IC50 [1]: > 25000 nM

O=c1cc(Cc2cccc(-c3ccc(Cl)cc3)c2)[nH]c(=O)n1O
IC50 [2]: > 100 µM
EC50 [3]: 7.6 µM
IC50 [4]: > 10 µM
Ratio CC50/EC50 [6]: 4 to 6
CC50 [5]: 27 µM
IC50 [1]: 12 nM

O=c1cc(Cc2cccc(-c3cc(Cl)cc(C(F)(F)F)c3)c2)[nH]c(=O)n1O
IC50 [2]: > 100 µM
EC50 [3]: 20 µM
IC50 [4]: > 10 µM
CC50 [5]: > 100 µM
IC50 [1]: 38 nM

CC(C)c1c(Cc2ccccc2)n(COCCCCc2ccc(F)cc2)c(=O)n(O)c1=O
IC50 [1]: 1800 nM

O=c1cc(Cc2ccc(-c3ccc(F)cc3F)cc2)[nH]c(=O)n1O
IC50 [2]: > 100 µM
EC50 [3]: 5.6 µM
IC50 [4]: > 10 µM
CC50 [5]: 11 µM
IC50 [1]: 15 nM

O=c1cc(Cc2ccc(-c3cccc(F)c3)cc2)[nH]c(=O)n1O
IC50 [2]: > 100 µM
EC50 [3]: 12 µM
IC50 [4]: > 10 µM
CC50 [5]: 24 µM
IC50 [1]: 28 nM

CCOCn1c(Cc2ccc(-c3ccc(C(F)(F)F)cc3)cc2)cc(=O)n(O)c1=O
IC50 [1]: 2100 nM

O=c1cc(Cc2ccc(Br)cc2)[nH]c(=O)n1O
IC50 [2]: > 100 µM
EC50 [3]: > 20 µM
IC50 [4]: > 10 µM
CC50 [5]: 64 µM
IC50 [1]: 11 nM

CC(C)c1c(Cc2ccccc2)n(CCCc2ccc(F)cc2)c(=O)n(O)c1=O
IC50 [1]: 3800 nM

COc1ccc(-c2cccc(Cc3cc(=O)n(O)c(=O)[nH]3)c2)cc1F
IC50 [2]: > 100 µM
EC50 [3]: 12 µM
IC50 [4]: > 10 µM
CC50 [5]: 20 µM
IC50 [1]: 7.7 nM

COc1ccc(-c2ccc(Cc3cc(=O)n(O)c(=O)[nH]3)cc2)cc1F
IC50 [2]: > 100 µM
EC50 [3]: 11 µM
IC50 [4]: > 10 µM
Ratio CC50/EC50 [6]: 4 to 6
CC50 [5]: 49 µM
IC50 [1]: 7.6 nM

CC(C)c1c(Cc2ccc(F)cc2)n(Cc2ccc(F)cc2)c(=O)n(O)c1=O
IC50 [1]: 13000 nM

O=c1cc(Cc2ccc(-c3ccc(C(F)(F)F)cc3C(F)(F)F)cc2)[nH]c(=O)n1O
IC50 [2]: > 100 µM
EC50 [3]: > 20 µM
IC50 [4]: > 10 µM
CC50 [5]: > 100 µM
IC50 [1]: 85 nM

O=c1cc(Cc2cccc(Br)c2)[nH]c(=O)n1O
IC50 [2]: > 100 µM
EC50 [3]: > 20 µM
IC50 [4]: > 10 µM
CC50 [5]: 63 µM
IC50 [1]: 13 nM

O=c1cc(Cc2ccc(-c3ccc(C(F)(F)F)cc3)cc2)[nH]c(=O)n1O
IC50 [2]: > 100 µM
EC50 [3]: 16 µM
IC50 [4]: > 10 µM
CC50 [5]: > 100 µM
IC50 [1]: 47 nM

CC(C)c1c(Cc2ccccc2)n(COCc2ccc(F)cc2F)c(=O)n(O)c1=O
IC50 [1]: 1800 nM

O=c1cc(Cc2ccc(-c3ccccc3)cc2)[nH]c(=O)n1O
IC50 [2]: > 100 µM
EC50 [3]: 10 µM
IC50 [4]: > 10 µM
CC50 [5]: 11 µM
IC50 [1]: 16 nM

CCOCn1c(Cc2ccc(-c3ccccc3)cc2)c(C)c(=O)n(O)c1=O
IC50 [1]: 6200 nM

O=c1cc(Nc2ccc(-c3ccccc3)cc2)[nH]c(=O)n1O
IC50 [4]: 2 µM

CC(C)c1c(Cc2ccc(F)cc2)n(COCc2ccc(F)cc2)c(=O)n(O)c1=O
IC50 [1]: 6200 nM

CCc1c(Cc2ccccc2)c(=O)n(O)c(=O)n1COCc1ccc(F)cc1
IC50 [1]: 15000 nM

CCc1c(-c2ccc(F)cc2)n(COCc2ccc(F)cc2)c(=O)n(O)c1=O
IC50 [1]: 17000 nM

CC(C)c1c(Cc2ccccc2)n(Cc2ccccc2)c(=O)n(O)c1=O
IC50 [1]: 15000 nM

O=c1cc(Cc2ccc(-c3ccc(Cl)cc3Cl)cc2)[nH]c(=O)n1O
IC50 [2]: > 100 µM
EC50 [3]: 13 µM
IC50 [4]: > 10 µM
CC50 [5]: > 100 µM
IC50 [1]: 9.2 nM

O=c1cc(Cc2ccc(-c3cc(Cl)cc(C(F)(F)F)c3)cc2)[nH]c(=O)n1O
IC50 [2]: > 100 µM
EC50 [3]: > 20 µM
IC50 [4]: > 10 µM
CC50 [5]: > 100 µM
IC50 [1]: 15 nM

COn1c(=O)c(C(C)C)c(Cc2ccccc2)n(COCc2ccc(F)cc2)c1=O
IC50 [1]: 11000 nM

O=c1cc(Cc2cccc(-c3cccc(Cl)c3)c2)[nH]c(=O)n1O
IC50 [2]: > 100 µM
EC50 [3]: 11 µM
IC50 [4]: 10 µM
Ratio CC50/EC50 [6]: 4 to 6
CC50 [5]: 62 µM
IC50 [1]: 20 nM

CC(C)c1c(Cc2ccccc2)n(COCc2ccc(F)cc2)c(=O)n(C)c1=O
IC50 [1]: 7000 nM

CC(C)c1c(Cc2ccccc2)n(COCc2cccc(Cl)c2F)c(=O)n(O)c1=O
IC50 [1]: 900 nM

O=c1cc(Cc2cccc(-c3cccc(C(F)(F)F)c3)c2)[nH]c(=O)n1O
IC50 [2]: > 100 µM
EC50 [3]: > 20 µM
IC50 [4]: > 10 µM
CC50 [5]: > 100 µM
IC50 [1]: 37 nM

CC(C)c1c(Cc2ccccc2)n(COCCc2ccc(F)cc2)c(=O)n(O)c1=O
IC50 [1]: 2800 nM

O=c1cc(Cc2cccc(-c3cccc(F)c3)c2)[nH]c(=O)n1O
IC50 [2]: > 100 µM
EC50 [3]: 9.9 µM
IC50 [4]: > 10 µM
CC50 [5]: 14 µM
IC50 [1]: 18 nM

CCOCn1c(Cc2ccccc2)c(C(C)C)c(=O)n(O)c1=O
IC50 [1]: 6800 nM

Cc1cc(-c2cccc(Cc3cc(=O)n(O)c(=O)[nH]3)c2)ccc1F
IC50 [2]: > 100 µM
EC50 [3]: 12 µM
IC50 [4]: > 10 µM
CC50 [5]: 37 µM
IC50 [1]: 8.8 nM

CC(C)c1c(Cc2ccccc2)n(COCc2ccccc2)c(=O)n(O)c1=O
IC50 [1]: 2500 nM

Cc1cc(-c2ccc(Cc3cc(=O)n(O)c(=O)[nH]3)cc2)ccc1F
IC50 [2]: > 100 µM
EC50 [3]: > 20 µM
IC50 [4]: > 10 µM
CC50 [5]: > 100 µM
IC50 [1]: 11 nM

CCOCn1c(Cc2ccc(-c3cc(OC)cc(OC)c3)cc2)c(C)c(=O)n(O)c1=O
IC50 [1]: 6700 nM
